HSP90 inh: blocks HSP90-mediated luciferase refolding in reticulocyte lysate; Rabbit reticulocyte lysate, luciferase refolding luminescence, 3 h; inhibition, % at 5.6 µM; hit rate 0.91% among 290,000; AID 1789;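 active = inhibition above the screen-wide mean plus 3 SD, computed separately per campaign, cut at about 16% in these data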;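 also: 0% = DMSO wells and 100% = 60 µM geldanamycin wells; inhibitors lower the luminescence because luciferase stays unfolded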
FLuc stim CS: affects firefly luciferase, flagging false hits in luciferase stimulation screens | P08659 | ATPlite luciferase biochemical, luminescence, 10 min; 0 = ATP-free wells, 1 = DMSO control | activation factor at 10 µM | 200,000 tested, under 10 active;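 active = luciferase activation factor, scaled between plate controls, of at least 2 with compound at 10 µM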
Target sequence (P08659 whole entry, looked up): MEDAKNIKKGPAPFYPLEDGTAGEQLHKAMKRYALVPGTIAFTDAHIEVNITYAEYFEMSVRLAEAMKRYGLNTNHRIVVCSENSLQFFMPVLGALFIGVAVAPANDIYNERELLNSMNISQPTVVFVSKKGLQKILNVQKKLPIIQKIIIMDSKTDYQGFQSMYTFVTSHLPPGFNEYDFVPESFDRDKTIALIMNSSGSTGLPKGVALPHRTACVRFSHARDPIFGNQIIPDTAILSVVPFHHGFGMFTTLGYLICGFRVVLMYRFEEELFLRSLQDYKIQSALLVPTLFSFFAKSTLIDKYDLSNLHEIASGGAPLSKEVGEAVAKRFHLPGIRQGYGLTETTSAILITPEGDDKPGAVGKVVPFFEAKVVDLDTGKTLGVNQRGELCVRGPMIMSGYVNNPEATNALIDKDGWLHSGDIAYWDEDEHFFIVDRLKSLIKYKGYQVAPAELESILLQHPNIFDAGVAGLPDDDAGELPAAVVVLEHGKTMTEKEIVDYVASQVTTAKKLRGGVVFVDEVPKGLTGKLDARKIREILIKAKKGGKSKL
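System: luciferase plus luciferin reagent, cell-free; medium: PBS as buffer for the ATP substrate; dosing: test compounds dosed from 2 mM stocks in 100% DMSO; timing: 10 min post-reagent at room temperature; measured by: luminescence measurement of luciferase light output; evaluation: luciferase activation, seen as luminescence increase over controls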
TRAIL sens C8: sensitizes caspase-8 expressing cells to TRAIL. NB7+C8 cells + TRAIL, ATPlite viability luminescence. inhibition (viability loss, TRAIL sensitization), % at 10 µM. hit rate 1% among 360,000;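 active = compounds causing at least 50% loss of cell viability in the single-dose screen, relative to plate controls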
STAT3 blocker: inhibitors of IL-6 induced STAT3 signaling; AID 862; U3A cells, IL-6 STAT3-luciferase reporter, luminescence; host cell line lacks STAT1; hit rate 0.89% among 190,000; inhibition, % at 5.5 µM;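 active = inhibition above the mean inhibition across all screened compounds plus 3 SD, cut at about 44% in these data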;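 also: 0% = DMSO only wells and 100% = 100 µM nifuroxazide control wells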
PPC-1+TRAIL kill: compounds killing PPC-1 cancer cells with TRAIL present (potentiator screen, no TRAIL-free arm) | hit rate 0.41% among 220,000 | PPC-1 cells + TRAIL, ATPLite viability luminescence | cell killing (% activity), % at 4 µM or 5 µM;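 active = cell killing above 50% in the first pass at 4 µM, then a duplicate retest at 5 µM averaging 50% or more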;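 also: plate controls were cells with TRAIL plus DMSO for no effect and medium-only wells lacking cells for full effect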
FLuc inh counter: counter-screen for luciferase assay inhibitors: firefly luciferase inhibition | P08659 | ATPLite firefly luciferase biochemical luminescence, 10 min | inhibition, % at 10 µM | hit rate 1.5% among 200,000 | AID 1006;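 active = inhibition above about 50% when tested at 10 µM, limit read from the data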
* = called active by the depositor; . = not tested or not shown. A selection: hits, their analogues and other compounds. The true share with any hit is near 2.2%.

SMILES | HSP90 inh | FLuc stim CS | TRAIL sens C8 | STAT3 blocker | PPC-1+TRAIL kill | FLuc inh counter
Cc1cc(C(=O)OCC(=O)Nc2cccc(S(=O)(=O)N(C)C)c2)c(C)o1 | -3 | . | 6 | . | 2 | .
COc1cccc(NC(=O)CSc2nc(=O)n(Cc3ccncc3)c3c2CCCC3)c1 | . | . | -25 | . | . | .
COc1ccc(C(=O)Nc2cccc(OC)c2)cc1 | 5 | 0.3 | 53* | 34 | 46 | 67*
Cc1cccc(NC(=O)c2c(C)nc3ccccn23)c1 | -2 | 1 | -5 | 12 | 10 | 5
O=C(CCc1ccccc1)N1CCCC(Nc2ccc(F)cc2)C1 (configuration not stated) | -3 | . | -5 | . | . | .
CC(C)c1ccc(-c2cc(C(=O)N3N=C(C(F)F)CC3(O)C(F)F)c3ccccc3n2)cc1 (configuration not stated) | 0 | 0.4 | 45 | -24 | 46 | 65*
N/C(=N\OC(=O)c1ccc2c(c1)OCO2)c1ccc([N+](=O)[O-])cc1 | -3 | 0.9 | 15 | 3 | 20 | 15
CCCN1C=CC(=C/C=C(\C#N)C(=O)OCC)C=C1 | -3 | 0.4 | . | -10 | 31 | 58*
COC(=O)CN1C(=O)COc2ccc(S(=O)(=O)NCc3ccccc3)cc21 | -2 | . | -9 | . | . | .
CCOc1ccc(-c2cn3ccccc3n2)cc1[N+](=O)[O-] | 3 | 0.2 | 52* | 4 | 40 | 78*
CCOC(=O)c1ccc(NC(=O)c2nc[nH]c2C(=O)NC)cc1 | . | . | 13 | . | 1 | .
Brc1ccc(OCc2nc3ccccc3[nH]2)cc1 | 10 | . | 18 | . | . | .
COC(=O)c1c(NC(=O)COc2ccc(Cl)cc2)sc2c1CC(C)(C)NC2(C)C | 6 | . | 73* | . | . | .
CCc1noc(C)c1C(=O)N(CCC(C)C)c1c(N)n(Cc2ccccc2)c(=O)[nH]c1=O | . | . | -12 | . | . | .
O=C(Nc1ccon1)c1cc2c(s1)CCCC2 | 3 | 0.3 | 36 | 23 | 32 | 70*
NC(=S)N/N=C\c1c2ccccc2cc2ccccc12 | 3 | 1 | -4 | 14 | 61* | -2
C[C@H](CO)N1C[C@H](C)[C@@H](CN(C)S(=O)(=O)c2ccccc2)Oc2ccc(NC(=O)CCC(F)(F)F)cc2C1=O | . | . | -28 | . | . | .
O=C(CSc1cn(Cc2ccccc2)c2ccccc12)Nc1nccs1 | -7 | 0.5 | -25 | -12 | 45 | 50*
O=C(Cc1ccccc1)O/N=C1\CCCc2ccccc21 | 1 | 0.8 | -1 | 3 | 13 | 24
O=C(Nc1cccc2cccnc12)c1csc(COCCO)n1 | . | . | -7 | . | . | .
O=c1c2c3c(sc2nc2n1N=C(c1cccs1)CS2)CCCC3 | 5 | 0.2 | 67* | 27 | 78* | 76*
CCCCCCNCC(=O)N1CCC(Cc2ccccc2)CC1 | -1 | . | -10 | . | . | .
CCCCn1c(N)c(N(CCOC)C(=O)C2CCN(c3ncnc4sc(C)c(C)c34)CC2)c(=O)[nH]c1=O | . | . | -5 | . | . | .
COc1cccc(-c2[nH]nc3c2C(c2ccoc2)C(C#N)=C(N)O3)c1 (configuration not stated) | -2 | 1 | -12 | 7 | -12 | -1
Cc1cc(/C=C2\SC(=O)N(C)C2=O)c(C)n1-c1ccc(S(N)(=O)=O)cc1 | -1 | . | -4 | . | . | .
SMILES | HSP90 inh | FLuc stim CS | TRAIL sens C8 | STAT3 blocker | PPC-1+TRAIL kill | FLuc inh counter
Cc1ccc(C(=O)N/N=C2/NC(=O)CC(C(=O)Nc3ccccc3)S2)cc1 (configuration not stated) | 3 | 1 | -6 | 4 | 19 | -1
Cc1[nH]cnc1C(=O)N/N=C/c1c(Cl)cccc1Cl | 5 | . | 59* | . | . | .
CCCCN([C@H](CO)C(C)C)S(=O)(=O)c1ccccc1Br | . | . | 5 | . | . | .
N#Cc1ccc(NC(=O)Nc2ccc(Cl)cc2)cc1 | 2 | 1 | 58* | 10 | 0 | 4
O=C(Nc1cccnc1)c1ccc(-c2ccc(Cl)cc2)o1 | -4 | 0.3 | -1 | 8 | 28 | 66*
CCc1ccc(C(=O)COC(=O)c2cccs2)cc1 | -2 | 0.1 | -1 | 26 | 11 | 87*
c1ccc(/N=C2\N=C(Nc3ccccn3)c3ccccc32)nc1 | . | . | 48* | . | . | .

Assay outcomes as filed in PubChem.
